Test results reported in ChEMBL document CHEMBL1134791, “2- and 3-substituted 1,4-naphthoquinone derivatives as subversive substrates of trypanothione reductase and lipoamide dehydrogenase from Trypanosoma cruzi: synthesis and correlation between redox cycling activities and in vitro cytotoxicity” (J Med Chem, 2001).
The source made the active and inactive calls. The rule behind the calls is not given here.

Key:
Leishmania donovani = assay: In vitro antiparasitic activity against Leishmania donovani was tested by sigmoidal regression analysis; type: functional
Method in brief: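 Mouse peritoneal macrophages (female CD1, starch-elicited, harvested 24 h) infected with L. donovani amastigotes (strain MHOM/ET/67/L82, hamster spleen) or T. cruzi Y-strain trypomastigotes (5:1, from MDCK overlay). Infected cells exposed to a 3-fold dilution series in quadruplicate for 5 days (L. donovani) or 3 days (T. cruzi). Giemsa-stained slides scored for % macrophages cleared of amastigotes versus untreated cultures. ED50 by sigmoidal regression.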

Trypanosoma cruzi [1] = assay: Ratio of cytochrome c reduction and NADH oxidation by TcLipDH (Trypanosoma cruzi lipoamide dehydrogenase) at 50 uM concentration, in cytochrome c assay
Method in brief: (§1)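 T. cruzi or pig heart LipDH in 50 mM potassium phosphate pH 7.0 with 100 µM NADH, 50 µM cytochrome c and 50 µM naphthoquinone at 31 °C. Cytochrome c reduction read at 550 nm; NADH oxidation measured at 340 nm in the same conditions without cytochrome c. One-electron reduction % = cytochrome c rate ÷ (2 × NADH rate). At least duplicate.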

[2] = target: T1, Dihydrolipoyl dehydrogenase, mitochondrial (Sus scrofa) (UniProt P09623); assay: Ratio of cytochrome c reduction and NADH oxidation by pig heart LipDH (pig heart lipoamide dehydrogenase) at 50 uM concentration, cytochrome c assay; method in brief: as §1
T1 sequence (whole entry): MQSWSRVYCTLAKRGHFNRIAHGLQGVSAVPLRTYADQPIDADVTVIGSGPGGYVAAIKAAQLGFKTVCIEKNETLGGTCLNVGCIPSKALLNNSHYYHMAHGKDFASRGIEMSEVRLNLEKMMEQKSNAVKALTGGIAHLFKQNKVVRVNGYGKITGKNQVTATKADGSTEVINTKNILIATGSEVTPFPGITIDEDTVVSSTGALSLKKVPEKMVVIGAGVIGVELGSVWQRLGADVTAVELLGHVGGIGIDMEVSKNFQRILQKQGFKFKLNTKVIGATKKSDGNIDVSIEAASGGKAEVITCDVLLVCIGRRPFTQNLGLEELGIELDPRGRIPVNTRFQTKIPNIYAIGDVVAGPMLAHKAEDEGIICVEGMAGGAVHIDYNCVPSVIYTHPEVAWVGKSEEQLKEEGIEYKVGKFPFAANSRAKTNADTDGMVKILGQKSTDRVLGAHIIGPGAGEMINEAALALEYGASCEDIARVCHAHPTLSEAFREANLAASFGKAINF

[3] = system: Dihydrolipoyl dehydrogenase (Trypanosoma cruzi); assay: The second order rate constant of the TcLipDH (Trypanosoma cruzi lipoamide dehydrogenase) catalyzed NADH oxidation.
[4] = target: T1, Dihydrolipoyl dehydrogenase, mitochondrial (Sus scrofa); assay: Second order rate constant of the pig heart LipDH (lipoamide dehydrogenase) catalyzed NADH oxidation.
Method in brief: (§2)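 Recombinant T. cruzi LipDH (E. coli, purified) or pig heart LipDH, 0.1–2.5 µg/mL. Buffer was 50 mM potassium phosphate, 1 mM EDTA, pH 7.0, with 100 µM NADH and naphthoquinone at 10 µM–1.2 mM; all assays carried equal DMSO. Run at 31 °C, started with enzyme, NADH decrease followed at 340 nm. Km and Vmax from Lineweaver–Burk plots. At least duplicate.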

[5] = target: T1, Dihydrolipoyl dehydrogenase, mitochondrial (Sus scrofa); assay: Ratio of cytochrome c reduction and NADH oxidation by pig heart LipDH (lipoamide dehydrogenase) at 50 uM concentration, in cytochrome c assay; method in brief: as §1
[6] = target: T1, Dihydrolipoyl dehydrogenase, mitochondrial (Sus scrofa); assay: The second order rate constant of the pig heart LipDH (lipoamide dehydrogenase) catalyzed NADH oxidation.; method in brief: as §2
Trypanosoma brucei [7] = assay: In vitro antiparasitic activity against Trypanosoma brucei was tested by sigmoidal regression analysis
[8] = target: Trypanothione reductase (Trypanosoma cruzi) (UniProt P28593); assay: Rate of NADPH oxidation by TcTR in presence of 100 uM NQ was determined in comparison to intrinsic oxidase activity
Method in brief: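 Quinone reductase activity of recombinant TcTR measured as NADPH oxidation at 340 nm. Buffer was 20 mM Hepes, 1 mM EDTA, 0.15 M KCl, pH 7.25, with 250 µM NADPH at 25 °C. Rate with naphthoquinone (100 µM for line 8, 25 µM for line 9) divided by intrinsic oxidase rate of enzyme plus NADPH alone. Mean of at least two measurements.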

Trypanosoma cruzi [9] = assay: The Michaelis-Menten constant for NADH oxidation by TcLipDH (Trypanosoma cruzi lipoamide dehydrogenase)
Trypanosoma cruzi [10] = assay: Vmax is the maximum velocity of the TcLipDH (Trypanosoma cruzi lipoamide dehydrogenase) catalyzed NADH oxidation
Method in brief: (§3)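 Recombinant TcLipDH expressed in E. coli, 0.1–2.5 µg/mL. 50 mM potassium phosphate, 1 mM EDTA, pH 7.0, 31 °C, with 100 µM NADH and naphthoquinone varied from 10 µM to 1.2 mM. DMSO was constant in all assays. NADH decrease followed at 340 nm. Km, Vmax and kcat came from Lineweaver-Burk plots, with kcat/Km derived. At least duplicate.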

Trypanosoma cruzi [11] = assay: The second order rate constant of the TcLipDH (Trypanosoma cruzi lipoamide dehydrogenase) catalyzed NADH oxidation.; method in brief: as §3
Trypanosoma brucei [12] = assay: In vitro antiparasitic activity against Trypanosoma brucei was tested by sigmoidal regression analysis at 30 uM; IA is inactive; type: functional, organism-based
Method in brief: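 T. b. brucei S427 bloodstream trypomastigotes at 2 × 10⁵/mL in HMI-18 medium, in triplicate, with a 3-fold dilution series starting at 30 µM. Incubated 3 days at 37 °C in 5% CO₂. Pentamidine served as positive control. Viability read by tetrazolium colorimetric assay on day 3. ED50 by sigmoidal regression.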

[13] = target: Trypanothione reductase (Trypanosoma cruzi) (UniProt P28593); assay: The second order rate constant of the TcTR (Trypanosoma cruzi trypanothione reductase) catalyzed […].
Method in brief: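 Recombinant TcTR (0.6 U) in 20 mM Hepes, 1 mM EDTA, 0.15 M KCl, pH 7.25 at 22 °C, with 200 µM NADPH and naphthoquinone at five concentrations (0–100 µM) in 1% DMSO. NADPH oxidation at 340 nm; intrinsic oxidase rate not subtracted. Km and Vmax from nonlinear Michaelis–Menten fit; kcat and kcat/Km calculated.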

Trypanosoma cruzi [14] = assay: The second oder rate constant of the TcLipDH (Trypanosoma cruzi lipoamide dehydrogenase) catalyzed NADH oxidation.; method in brief: as §2
Trypanosoma cruzi [15] = system: Trypanosoma cruzi

Trypanothione reductase (Trypanosoma cruzi), sequence (P28593 whole entry, looked up): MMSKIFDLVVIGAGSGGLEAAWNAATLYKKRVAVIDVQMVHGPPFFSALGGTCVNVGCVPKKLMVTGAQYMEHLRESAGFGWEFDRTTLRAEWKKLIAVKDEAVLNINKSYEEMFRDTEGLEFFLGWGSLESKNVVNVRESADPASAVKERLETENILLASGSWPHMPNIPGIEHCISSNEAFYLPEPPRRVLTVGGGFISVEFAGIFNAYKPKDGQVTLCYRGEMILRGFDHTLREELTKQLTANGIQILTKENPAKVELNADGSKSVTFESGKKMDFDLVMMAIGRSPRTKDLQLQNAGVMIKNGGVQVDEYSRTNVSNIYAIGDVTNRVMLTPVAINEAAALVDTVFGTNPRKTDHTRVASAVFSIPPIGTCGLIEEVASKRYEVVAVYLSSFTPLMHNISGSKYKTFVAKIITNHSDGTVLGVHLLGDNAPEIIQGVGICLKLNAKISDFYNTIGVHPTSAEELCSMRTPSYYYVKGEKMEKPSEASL

k cat/Km [3] | k cat/Km [6] | SMILES | ED50 (Leishmania donovani) | Reduction (Trypanosoma cruzi [1]) | Reduction [5] | Km (Trypanosoma cruzi [9]) | further results
6.6 10e4 M-1 s-1 |  | CC1=C(CCC(=O)O)C(=O)c2ccccc2C1=O | > 30 µM | 3% |  |  | Reduction [2]: 0.5%; k cat/Km [4]: 3.2 10e4 M-1 s-1
10.2 10e4 M-1 s-1 | 2.4 10e4 M-1 s-1 | CC1=C(CCC(=O)O)C(=O)c2c(O)cccc2C1=O | 72 µM | 6.6% | 1.6% |  | 
 |  | CC1=C(NCCCN2CCN(CCCN)CC2)C(=O)c2ccccc2C1=O |  |  |  |  | ED50 (Trypanosoma brucei [7]): > 12.5 µM
8.4 10e4 M-1 s-1 | 3.4 10e4 M-1 s-1 | CC1=C(CCCNC(=O)OC(C)(C)C)C(=O)c2ccccc2C1=O | 29.4 µM |  |  |  | 
 |  | CC1=CC(=O)c2ccccc2C1=O |  | 12.7% | 8.1% | 170 µM | IA (Trypanosoma brucei [12]): inactive; k cat/Km [13]: 1 10e4 M-1 s-1; k cat/Km [4]: 13 10e4 M-1 s-1
 | 3.5 10e4 M-1 s-1 | CC1=C(CCCNC(=O)OC(C)(C)C)C(=O)c2c(O)cccc2C1=O | 10 µM |  |  | 30 µM | k cat/Km (Trypanosoma cruzi [14]): 23 10e4 M-1 s-1; Vmax (Trypanosoma cruzi [10]): 8.24 µM/min/mg
 |  | CC1=C(CCC(=O)NCCCN2CCN(CCCNC(=O)CCC3=C(C)C(=O)c4ccccc4C3=O)CC2)C(=O)c2ccccc2C1=O | > 46 µM |  |  |  | x fold (Trypanosoma cruzi [15]): 1000 µM; k cat/Km [13]: 4.4 10e4 M-1 s-1

SMILES | k cat/Km [3] | k cat/Km [6] | ED50 (Leishmania donovani) | Reduction (Trypanosoma cruzi [1]) | Reduction [5] | Km (Trypanosoma cruzi [9]) | further results
CC1=C(CCC(=O)NCCCN2CCN(C)CC2)C(=O)c2ccccc2C1=O | 3 10e4 M-1 s-1 | 2.6 10e4 M-1 s-1 | > 30 µM | 1.6% | 0.8% |  | x fold [8]: 7
CC1=CC(=O)c2c(O)cccc2C1=O |  | 29 10e4 M-1 s-1 |  | 26.1% | 15.4% | 40 µM | Vmax (Trypanosoma cruzi [10]): 22.9 µM/min/mg; k cat/Km (Trypanosoma cruzi [11]): 48 10e4 M-1 s-1
